Measurements collected from several papers.
Protocols differ between the studies behind these lines.
Read-out: cell growth or viability

Compound | cell line | assay | setting | measurement | value
O=C(Nc1ccccc1/N=c1\cc(-c2ccc3c(c2)OCCO3)oc2cc(F)ccc12)N1CCOCC1 | MDA-MB-231 | CCK-8 | 1 µM | inhibition | 8.63%
COc1cc(C(=O)c2nc(-c3cccc4[nH]ccc34)c[nH]2)cc2c1OCO2 | A-375 | MTS | 72 h | IC50 | 0.0051 µM
NCCC(=O)Nc1ccccc1/N=c1\cc(-c2ccc3nc(N)oc3c2)oc2cc(O)ccc12 | MDA-MB-231 | CCK-8 | 1 µM | inhibition | 22%
COc1cccc(NC(=O)Nc2ccc(Oc3nc4ccccc4n4cnnc34)cc2)c1 | MDA-MB-231 | MTT | 50 µM, 24 h | viability | 32.4%
COc1cc(C(=O)c2nc(-c3ccc4cc[nH]c4c3)c[nH]2)cc(OC)c1OC | A-375 | MTS | 72 h | IC50 | 0.0199 µM
NCCC(=O)Nc1ccccc1/N=c1\cc(-c2ccc3nc(N)oc3c2)oc2ccccc12 | MDA-MB-231 | CCK-8 | 1 µM | inhibition | 68.6%
O=C(Nc1ccc(Cl)cc1)Nc1ccc(Oc2nc3ccccc3n3cnnc23)cc1 | MDA-MB-231 | MTT | 50 µM, 24 h | viability | 56.4%
COc1ccc2/c(=N/c3ccccc3NC(=O)CN)cc(-c3ccc4c(c3)OCCO4)oc2c1 | MDA-MB-231 | CCK-8 | 1 µM | inhibition | 12.6%
CNC(=O)c1cc(Oc2ccc(NC(=O)Nc3ccc(Cl)c(C(F)(F)F)c3)cc2)ccn1 | MDA-MB-231 | MTT | 50 µM, 24 h | viability | 16.7%
Nc1nc2ccc(-c3c/c(=N\c4ccccc4NC(=O)CCN4CCOCC4)c4ccccc4o3)cc2o1 | MDA-MB-231 | CCK-8 | 1 µM | inhibition | -0.02%
O=c1[nH]cc(F)c(=O)[nH]1 | C32 | SRB | 72 h | IC50 | 0.59 µg/mL
COc1cc(C(=O)c2nc(-c3cccc4[nH]nnc34)c[nH]2)cc(OC)c1OC | A-375 | MTS | 72 h | IC50 | 0.0632 µM
CN(C)c1ccc(Nc2nc(-c3ccncc3)nc3c2CC(N)CC3)cc1 (centres unmarked) | A-375 | MTT |  | IC50 | 12.6 µM
C=C1C[C@@]23CC[C@H]4[C@@](C)(CCC[C@@]4(C)C(=O)O)[C@@H]2CC[C@@H]1C3 | MRC5 | MTT | 75 h | IC50 | 99.2 µM
Cc1nc(Nc2ncc(C(=O)Nc3c(C)cccc3Cl)s2)cc(N2CC[C@H](O)C2)n1 | L-82 | ATP luminescence | 72 h | IC50 | > 10 µM
O=C(Nc1ccc(Oc2nc3ccccc3n3cnnc23)cc1)Nc1cccc(Cl)c1 | MDA-MB-231 | MTT | 50 µM, 24 h | viability | 41.2%
C[C@H]1CNCCN1c1nccc(-c2noc3c2CCC[C@@]32CCCc3sc(N)c(C#N)c32)n1 | A-375 |  | 5 days | EC50 | 5.01 µM
